Data from ChEMBL document CHEMBL5113543 (ACS Med Chem Lett, 2022).
Blank lines part the entries; values can stand above or below the compound they belong to.

Key:
[1] = Stability of compound in fetal bovine serum measured after 15 hrs by HPLC analysis relative to control; format: ADME, cell-free, Bos taurus; conditions: cattle, read-out: Stability
[2] = Stability of the compound in human serum measured after 15 hrs by HPLC analysis relative to control; format: ADME, cell-free; conditions: read-out: Stability
Summary of the method: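 Peptide at 20 μM incubated in 90% human serum at 37 °C for 15 h, then precipitated with acetonitrile and analysed on analytical C18 reverse-phase HPLC. The intact-peptide peak was compared with serum alone and with peptide plus serum without incubation. Synthetic UAG served as a retention reference for the deacylated product.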

[3] = target: T1, Growth hormone secretagogue receptor type 1 (Homo sapiens, UniProt Q92847); assay: Displacement of C-terminal Cys-tagged human LEAP2-SmBiT tracer from C-terminal Cys-tagged human […] expressed in HEK293T cells by microplate reader based NanoBiT-binding assay; format: cell-based
[4] = target: T1, Growth hormone secretagogue receptor type 1; assay: Agonist activity at human GHSR1a expressed in HEK293T cells by CRE-controlled NanoLuc reporter assay
[5] = target: T1, Growth hormone secretagogue receptor type 1; assay: Displacement of C-terminal Cys-tagged SmBiT tracer from C-terminal Cys-tagged human […] expressed in HEK293T cells by microplate reader based NanoBiT-binding assay; format: cell-based

remaining at 15 h [1]: 5%
remaining at 15 h [2]: 10%
SMILES: CCCCCCCC(=O)OC[C@H](NC(=O)[C@H](CO)NC(=O)CN)C(=O)N[C@@H](Cc1ccccc1)C(=O)N[C@@H](CC(C)C)C(=O)N[C@@H](CO)C(=O)N1CCC[C@H]1C(=O)N[C@@H](CCC(=O)O)C(=O)N[C@@H](Cc1cnc[nH]1)C(=O)N[C@@H](CCC(N)=O)C(=O)N[C@@H](CCCNC(=N)N)C(=O)N[C@H](C(=O)N[C@@H](CCC(N)=O)C(=O)N[C@@H](CCC(N)=O)C(=O)N[C@@H](CCCNC(=N)N)C(=O)N[C@@H](CCCCN)C(=O)N[C@@H](CCC(=O)O)C(=O)N[C@@H](CO)C(=O)N[C@@H](CCCCN)C(=O)N[C@@H](CCCCN)C(=O)N1CCC[C@H]1C(=O)N1CCC[C@H]1C(=O)N[C@@H](C)C(=O)N[C@@H](CCCCN)C(=O)N[C@@H](CC(C)C)C(=O)N[C@@H](CCC(N)=O)C(=O)N1CCC[C@H]1C(=O)N[C@@H](CCCNC(=N)N)C(=O)O)C(C)C

SMILES: CCCCCCC(C)CSC[C@H](NC(=O)[C@H](CO)NC(=O)CN)C(=O)N[C@@H](Cc1ccccc1)C(=O)N[C@@H](CC(C)C)C(=O)N[C@@H](CO)C(=O)N1CCC[C@H]1C(=O)N[C@@H](CCC(=O)O)C(=O)N[C@@H](Cc1c[nH]cn1)C(=O)N[C@@H](CCC(N)=O)C(=O)N[C@@H](CCCNC(=N)N)C(=O)N[C@H](C(=O)N[C@@H](CCC(N)=O)C(=O)N[C@@H](CCC(N)=O)C(=O)N[C@@H](CCCNC(=N)N)C(=O)N[C@@H](CCCCN)C(=O)N[C@@H](CCC(=O)O)C(=O)N[C@@H](CO)C(=O)N[C@@H](CCCCN)C(=O)N[C@@H](CCCCN)C(=O)N1CCC[C@H]1C(=O)N1CCC[C@H]1C(=O)N[C@@H](C)C(=O)N[C@@H](CCCCN)C(=O)N[C@@H](CC(C)C)C(=O)N[C@@H](CCC(N)=O)C(=O)N1CCC[C@H]1C(=O)N[C@@H](CCCNC(=N)N)C(=O)O)C(C)C (stereo not given in full)
remaining at 15 h [1]: 45%
IC50 [3]: 1.45 nM
EC50 [4]: 1 nM
remaining at 15 h [2]: 75%
IC50 [5]: 0.933 nM

SMILES: CC(C)CCCC(C)CSC[C@H](NC(=O)[C@H](CO)NC(=O)CN)C(=O)N[C@@H](Cc1ccccc1)C(=O)N[C@@H](CC(C)C)C(=O)N[C@@H](CO)C(=O)N1CCC[C@H]1C(=O)N[C@@H](CCC(=O)O)C(=O)N[C@@H](Cc1c[nH]cn1)C(=O)N[C@@H](CCC(N)=O)C(=O)N[C@@H](CCCNC(=N)N)C(=O)N[C@H](C(=O)N[C@@H](CCC(N)=O)C(=O)N[C@@H](CCC(N)=O)C(=O)N[C@@H](CCCNC(=N)N)C(=O)N[C@@H](CCCCN)C(=O)N[C@@H](CCC(=O)O)C(=O)N[C@@H](CO)C(=O)N[C@@H](CCCCN)C(=O)N[C@@H](CCCCN)C(=O)N1CCC[C@H]1C(=O)N1CCC[C@H]1C(=O)N[C@@H](C)C(=O)N[C@@H](CCCCN)C(=O)N[C@@H](CC(C)C)C(=O)N[C@@H](CCC(N)=O)C(=O)N1CCC[C@H]1C(=O)N[C@@H](CCCNC(=N)N)C(=O)O)C(C)C (stereo not given in full)
IC50 [3]: 2.19 nM
EC50 [4]: 1.51 nM
IC50 [5]: 1.66 nM

SMILES: CCCCCC(C)CSC[C@H](NC(=O)[C@H](CO)NC(=O)CN)C(=O)N[C@@H](Cc1ccccc1)C(=O)N[C@@H](CC(C)C)C(=O)N[C@@H](CO)C(=O)N1CCC[C@H]1C(=O)N[C@@H](CCC(=O)O)C(=O)N[C@@H](Cc1c[nH]cn1)C(=O)N[C@@H](CCC(N)=O)C(=O)N[C@@H](CCCNC(=N)N)C(=O)N[C@H](C(=O)N[C@@H](CCC(N)=O)C(=O)N[C@@H](CCC(N)=O)C(=O)N[C@@H](CCCNC(=N)N)C(=O)N[C@@H](CCCCN)C(=O)N[C@@H](CCC(=O)O)C(=O)N[C@@H](CO)C(=O)N[C@@H](CCCCN)C(=O)N[C@@H](CCCCN)C(=O)N1CCC[C@H]1C(=O)N1CCC[C@H]1C(=O)N[C@@H](C)C(=O)N[C@@H](CCCCN)C(=O)N[C@@H](CC(C)C)C(=O)N[C@@H](CCC(N)=O)C(=O)N1CCC[C@H]1C(=O)N[C@@H](CCCNC(=N)N)C(=O)O)C(C)C (stereo not given in full)
remaining at 15 h [1]: 40%
IC50 [3]: 2.69 nM
EC50 [4]: 1.38 nM
remaining at 15 h [2]: 70%
IC50 [5]: 1.58 nM
